In ChEMBL document CHEMBL1765003, “Discovery of (1S,2R,3R)-2,3-dimethyl-2-phenyl-1-sulfamidocyclopropanecarboxylates: novel and highly selective aggrecanase inhibitors” (J Med Chem, 2011):

Assays:
[1] = biological target: T1, Interstitial collagenase (Homo sapiens, UniProt P03956); test: Inhibition of human recombinant MMP1 after 60 mins by fluorescence plate reader
T1 sequence (P03956 whole entry): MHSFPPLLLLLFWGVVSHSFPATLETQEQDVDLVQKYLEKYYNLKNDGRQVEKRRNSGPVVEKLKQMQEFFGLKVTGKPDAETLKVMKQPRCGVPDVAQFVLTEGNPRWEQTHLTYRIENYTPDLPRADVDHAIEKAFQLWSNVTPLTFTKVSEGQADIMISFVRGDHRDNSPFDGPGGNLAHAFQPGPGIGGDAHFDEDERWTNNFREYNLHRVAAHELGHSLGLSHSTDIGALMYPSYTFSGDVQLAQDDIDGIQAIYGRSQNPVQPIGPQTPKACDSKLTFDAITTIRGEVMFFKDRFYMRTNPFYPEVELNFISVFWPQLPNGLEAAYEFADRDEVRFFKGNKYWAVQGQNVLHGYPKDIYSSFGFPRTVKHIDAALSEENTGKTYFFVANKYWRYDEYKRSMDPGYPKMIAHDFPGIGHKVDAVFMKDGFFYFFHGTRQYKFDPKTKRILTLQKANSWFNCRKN
How it was run: (§1)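 Recombinant human enzyme at 20 ng/mL with 10 μM MOCAc-Lys-Pro-Leu-Gly-Leu-A2pr(Dnp)-Ala-Arg-NH₂, in 100 mM Tris-HCl pH 7.5, 150 mM NaCl, 10 mM CaCl₂, 0.05% Brij-35. Enzyme pretreated with inhibitor for 15 min at 25 °C, then substrate added. Fluorescence (ex 325, em 405 nm) read at 60 min. IC50 taken from three points in the linear range; mean of ≥2 determinations.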

[2] = biological target: T2, A disintegrin and metalloproteinase with thrombospondin motifs 5 (Homo sapiens, UniProt Q9UNA0); test: Inhibition of human recombinant aggrecanase 2 after 150 mins by fluorescence plate reader
T2 sequence (Q9UNA0 whole entry): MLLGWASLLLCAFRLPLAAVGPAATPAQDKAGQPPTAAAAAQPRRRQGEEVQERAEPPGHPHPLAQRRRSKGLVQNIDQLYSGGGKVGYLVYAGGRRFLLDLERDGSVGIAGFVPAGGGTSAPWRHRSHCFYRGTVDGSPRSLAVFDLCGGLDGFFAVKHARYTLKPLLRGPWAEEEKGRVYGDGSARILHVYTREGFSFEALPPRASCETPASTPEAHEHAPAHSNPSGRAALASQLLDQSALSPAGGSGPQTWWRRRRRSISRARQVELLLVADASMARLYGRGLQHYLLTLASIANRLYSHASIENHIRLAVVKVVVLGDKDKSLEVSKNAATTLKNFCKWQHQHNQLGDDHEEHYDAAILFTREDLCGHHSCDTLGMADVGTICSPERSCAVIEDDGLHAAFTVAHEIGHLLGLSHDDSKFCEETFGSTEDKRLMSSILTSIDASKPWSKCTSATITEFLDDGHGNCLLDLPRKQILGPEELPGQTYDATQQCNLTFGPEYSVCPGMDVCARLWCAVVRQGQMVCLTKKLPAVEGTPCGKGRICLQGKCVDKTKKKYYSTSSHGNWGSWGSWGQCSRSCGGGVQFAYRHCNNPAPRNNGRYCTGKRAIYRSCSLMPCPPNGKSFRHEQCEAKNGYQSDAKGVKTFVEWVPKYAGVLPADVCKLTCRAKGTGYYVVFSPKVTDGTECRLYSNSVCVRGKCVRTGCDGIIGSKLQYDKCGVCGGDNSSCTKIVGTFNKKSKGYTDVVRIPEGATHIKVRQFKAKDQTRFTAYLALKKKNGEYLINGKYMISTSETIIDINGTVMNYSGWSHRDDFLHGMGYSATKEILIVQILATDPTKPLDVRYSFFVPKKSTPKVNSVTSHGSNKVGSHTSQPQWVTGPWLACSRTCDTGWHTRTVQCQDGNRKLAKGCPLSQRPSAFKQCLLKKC

[3] = biological target: Matrix metalloproteinase-14 (Homo sapiens, UniProt P50281); test: Inhibition of human recombinant MMP14 after 60 mins by fluorescence plate reader; how it was run: as §1
[4] = biological target: Disintegrin and metalloproteinase domain-containing protein 17 (Homo sapiens, UniProt P78536); test: Inhibition of human recombinant TACE after 60 mins by fluorescence plate reader
Sequence of Disintegrin and metalloproteinase domain-containing protein 17 (P78536 whole entry, the tested form may be a part): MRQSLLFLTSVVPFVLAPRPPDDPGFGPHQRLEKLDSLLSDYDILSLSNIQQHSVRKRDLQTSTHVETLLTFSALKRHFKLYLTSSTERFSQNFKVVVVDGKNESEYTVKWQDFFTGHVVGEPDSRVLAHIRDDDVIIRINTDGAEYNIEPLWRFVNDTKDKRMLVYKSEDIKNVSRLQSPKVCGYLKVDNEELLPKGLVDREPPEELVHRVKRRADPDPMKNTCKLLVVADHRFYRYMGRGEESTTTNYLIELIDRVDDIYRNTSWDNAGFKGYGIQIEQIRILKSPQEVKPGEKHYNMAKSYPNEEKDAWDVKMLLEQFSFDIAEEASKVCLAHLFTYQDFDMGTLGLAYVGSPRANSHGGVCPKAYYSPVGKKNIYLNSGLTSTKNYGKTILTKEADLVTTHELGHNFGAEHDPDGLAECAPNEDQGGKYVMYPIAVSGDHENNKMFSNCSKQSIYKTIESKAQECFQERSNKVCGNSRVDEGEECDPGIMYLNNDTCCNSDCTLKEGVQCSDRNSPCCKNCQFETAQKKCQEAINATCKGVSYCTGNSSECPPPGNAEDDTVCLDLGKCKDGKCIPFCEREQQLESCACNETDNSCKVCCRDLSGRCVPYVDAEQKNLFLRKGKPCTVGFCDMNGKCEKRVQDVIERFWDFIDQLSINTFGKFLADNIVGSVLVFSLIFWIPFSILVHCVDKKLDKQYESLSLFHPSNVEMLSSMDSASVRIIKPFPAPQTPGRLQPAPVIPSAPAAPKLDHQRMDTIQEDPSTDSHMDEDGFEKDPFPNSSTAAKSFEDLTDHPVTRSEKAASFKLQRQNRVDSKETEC
How it was run: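 rh-TACE at 80 ng/mL with 10 μM MCA-Pro-Leu-Ala-Gln-Ala-Val-Dpa-Arg-Ser-Ser-Ser-Arg-NH₂, in 100 mM Tris-HCl pH 7.5, 150 mM NaCl, 10 mM CaCl₂, 0.05% Brij-35. Inhibitor preincubated for 15 min at 25 °C. Fluorescence (ex 325/em 405 nm) read at 60 min. IC50 from three linear-range points; mean of ≥2.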

Compound	IC50 [1] [µM]	IC50 [2] [µM]	IC50 [3] [µM]	IC50 [4] [µM]
C[C@@H]1CN(S(=O)(=O)N[C@@]2(C(=O)O)[C@H](C)[C@@H]2c2ccccc2)CCN1c1ccc(C2CC2)cc1	> 10	0.27	1.4	
C[C@@H]1[C@H](c2ccccc2)[C@]1(NS(=O)(=O)N1CC=C(c2ccc(Cl)cc2)CC1)C(=O)O	> 10	0.062	0.3	> 10
Cc1cnn(-c2ccc(S(=O)(=O)N[C@@]3(C(=O)O)[C@H](C)[C@@H]3c3ccccc3)s2)c1	< 0.3	0.019	0.0012	> 10
C[C@@H]1[C@H](c2ccccc2)[C@]1(NS(=O)(=O)c1cc2[nH]c3cc(F)ccc3c2s1)C(=O)O	0.23	0.0083	0.008	1.1
COCc1cc(N2CCN(S(=O)(=O)N[C@@]3(C(=O)O)[C@H](C)[C@@H]3c3ccccc3)C[C@H]2C)no1	> 10	0.067	1.4	> 10
C[C@@H]1[C@H](c2ccccc2)[C@]1(NS(=O)(=O)c1cc2nc3cc(Cl)ccn3c2s1)C(=O)O	1.5	0.023	0.1	> 10
C[C@@H]1[C@H](c2ccccc2)[C@]1(NS(=O)(=O)c1cc2[nH]c3ccc(F)cc3c2s1)C(=O)O	1.3	0.01	0.025	1.9
CCC1CN(S(=O)(=O)N[C@@]2(C(=O)O)[C@H](C)[C@@H]2c2ccccc2)CCN1c1ccc(Cl)cc1 (mixture of isomers)		0.41	> 10	
C[C@@H]1[C@H](c2ccccc2)[C@]1(NS(=O)(=O)c1cc2[nH]c3cc(Cl)ccc3c2s1)C(=O)O	1	0.0029	0.017	3.8
C[C@@H]1[C@H](c2ccccc2)[C@]1(NS(=O)(=O)N1CCN(c2ccc(Cl)cc2)C(CO)C1)C(=O)O (mixture of isomers)		0.23	6.1	
C[C@@H]1[C@](C)(c2ccccc2)[C@]1(NS(=O)(=O)N1CCc2c(nn3cc(F)ccc23)C1)C(=O)O	> 10	0.01	2.1	> 10
COc1cnn(-c2ccc(S(=O)(=O)N[C@@]3(C(=O)O)[C@H](C)[C@@H]3c3ccccc3)s2)c1	0.033	0.017	0.0013	1.6
C[C@@H]1CN(S(=O)(=O)N[C@@]2(C(=O)O)[C@H](C)[C@@H]2c2ccccc2)CCN1c1ccc(C#N)s1	> 10	0.033	6	> 10
C[C@@H]1CN(S(=O)(=O)N[C@@]2(C(=O)O)[C@H](C)[C@@H]2c2ccccc2)CCN1c1cc(C(C)(F)F)on1	2.6	0.13	1.1	> 10
Cc1cc(S(=O)(=O)N[C@@]2(C(=O)O)[C@H](C)[C@@H]2c2ccccc2)sc1-n1cc(Cl)cn1		> 1		
C[C@@H]1[C@H](c2ccccc2)[C@]1(NS(=O)(=O)c1ccc(-c2ccc(Cl)cc2)s1)C(=O)O	4		0.019	2.7
C[C@@H]1[C@H](c2ccccc2)[C@]1(NS(=O)(=O)c1cc2nn3cc(Cl)ccc3c2s1)C(=O)O	1.3	0.029	0.1	> 10

Results, then the compound that gave them:

IC50 [1] [µM]	IC50 [2] [µM]	IC50 [3] [µM]	IC50 [4] [µM]	Compound
> 10	0.1	0.24	> 10	C[C@@H]1[C@H](c2ccccc2)[C@]1(NS(=O)(=O)N1CCn2c(nc3ccc(F)cc32)C1)C(=O)O
> 10	0.02	1.1	> 10	C[C@@H]1[C@H](c2ccccc2)[C@]1(NS(=O)(=O)N1CCn2c(nc3cc(F)ccc32)C1)C(=O)O
> 10	0.32	0.9	> 10	Cc1ccc2c(c1)nc1n2CCN(S(=O)(=O)N[C@@]2(C(=O)O)[C@H](C)[C@@H]2c2ccccc2)C1
4.2	0.0086	0.14	> 10	C[C@@H]1[C@H](c2ccccc2)[C@]1(NS(=O)(=O)N1CCc2c(nn3cc(F)ccc23)C1)C(=O)O
> 10	0.021	0.27	> 10	C[C@@H]1[C@H](c2ccccc2)[C@]1(NS(=O)(=O)N1CCc2c(nc3cc(Cl)ccn23)C1)C(=O)O
> 10	0.087	0.45	> 10	C[C@@H]1[C@H](c2ccccc2)[C@]1(NS(=O)(=O)N1CCN(c2ccc(Cl)cc2)CC1)C(=O)O
> 10	0.18	> 10	> 10	C[C@@H]1CN(S(=O)(=O)N[C@@]2(C(=O)O)[C@H](C)[C@@H]2c2ccccc2)CCN1c1ccc(F)cc1
> 10	0.06	0.61	> 10	C[C@@H]1[C@H](c2ccccc2)[C@]1(NS(=O)(=O)N1CCn2c(nc3cc(Cl)ccc32)C1)C(=O)O
> 10	0.33	4.3	> 10	COc1ccc2c(c1)nc1n2CCN(S(=O)(=O)N[C@@]2(C(=O)O)[C@H](C)[C@@H]2c2ccccc2)C1
> 10	0.092	2.2	> 10	C[C@@H]1[C@H](c2ccccc2)[C@]1(NS(=O)(=O)N1CCn2c(nc3ccccc32)C1)C(=O)O
> 10	0.11	2.3	> 10	C[C@@H]1[C@H](c2ccccc2)[C@]1(NS(=O)(=O)N1CCn2c(cc3cc(Cl)sc32)C1)C(=O)O
2.3	0.038	0.098	> 10	C[C@@H]1[C@H](c2ccccc2)[C@]1(NS(=O)(=O)N1CCc2c([nH]c3cc(F)ccc23)C1)C(=O)O
	0.33	2.9		C[C@@H]1[C@H](c2ccccc2)[C@]1(NS(=O)(=O)N1CCN(c2ccc(Cl)cc2)C(C)(C)C1)C(=O)O
> 10	0.039	0.42	> 10	C[C@@H]1[C@H](c2ccccc2)[C@]1(NS(=O)(=O)N1CCn2c(cc3cc(Cl)ccc32)C1)C(=O)O
3.7	0.066	0.28	> 10	C[C@@H]1[C@H](c2ccccc2)[C@]1(NS(=O)(=O)N1Cc2nc3cc(Cl)ccn3c2C1)C(=O)O
> 10	0.25	4.9	> 10	C[C@@H]1[C@H](c2ccccc2)[C@]1(NS(=O)(=O)N1CCn2c(nc3cc(C#N)ccc32)C1)C(=O)O
> 10	0.017	2.1	6.3	C[C@@H]1[C@H](c2ccccc2)[C@]1(NS(=O)(=O)N1CCc2c(nc3cc(F)ccn23)C1)C(=O)O
